The nature of data set [1]: folding enthalpy; higher = less favourable; fluorescence melt of hairpins on a sequencing array, two-state fit. To be noted: sodium 0.088 M. In a few lines: (§1)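 Library hairpins on a sequenced MiSeq flow cell carried annealed Cy3 and quencher oligos, and their Cy3 fluorescence was imaged in 50 mM Na-HEPES pH 8.0 with 25 mM NaCl, in 2.5 °C steps up to 60 °C. Signals were normalised to Cy3 before quenching and to control constructs. Melting temperature and folding enthalpy were obtained from bootstrapped two-state fits, combined by inverse-variance weighting across four replicates, and the fitted temperatures were then raised by 9.35 °C to match UV melts.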

Data set [2] can be described thus: melting temperature; fluorescence melt of hairpins on a sequencing array, two-state fit, raised by 9.35 °C to match UV melts. To be noted: sodium 0.088 M. In a few lines: as §1

Regarding GAACGAGAAATCGTTC ((((((....)))))), in data set [1], the folding enthalpy was -31.3 kcal/mol. The Tm in data set [2] was determined as 54.5 °C.
For the sequence GAACGAGCGAAAGCTTTC (((..(((....)))))), in data set [1], the folding enthalpy was -8.11 kcal/mol. In addition, in data set [2], the Tm was 23.9 °C.
Turning to GAACGAGGAAACCCGTTC (((((.(....).))))), in data set [1], the folding enthalpy is -33.5 kcal/mol. The Tm in data set [2] is 45.9 °C.
On to GAACGAGGAAACTTGTTC ((((.((....)).)))), for which, in data set [1], the folding enthalpy is -28.7 kcal/mol. Further, the Tm in data set [2] is 43.2 °C.
In the case of GAACGCACGAAAGTGTTC (((..(((....)))))), in data set [1], the folding enthalpy was -12.8 kcal/mol. Besides, the Tm in data set [2] amounted to 34.1 °C.
For the sequence GAACGCGAAAGCGAGTTC ((((((....)))..))), the folding enthalpy in data set [1] is -14.8 kcal/mol. Also, in data set [2], the Tm was found to be 43.1 °C.
On to GAACGCGAAAGCGATTC ((((((....))).))), for which the folding enthalpy in data set [1] is -14.1 kcal/mol. Also, the Tm in data set [2] is 45.7 °C.
Consider GAACGCGAAAGCGATTTC ((((((....)))..))), for which the folding enthalpy in data set [1] was -9.14 kcal/mol. Further, the Tm in data set [2] came out at 32.3 °C.
Regarding GAACGCGAAAGCGTGTTC ((((((....)))..))), the folding enthalpy in data set [1] was -10.5 kcal/mol. In data set [2], the Tm was found to be 46.6 °C.
With GAACGCGCGAAAGCGTTC (((..(((....)))))), the folding enthalpy in data set [1] is -24.7 kcal/mol. For the same sequence, in data set [2], the Tm was 57.8 °C.
For GAACGCGGAAACACGTCC (.(((.(....).))).), in data set [1], the folding enthalpy is -20.1 kcal/mol. Besides, the Tm in data set [2] came to 28.2 °C.
Turning to GAACGCGGAAACGCACTC ((..(((....)))..)), the folding enthalpy in data set [1] is -8.19 kcal/mol. In addition, in data set [2], the Tm stood at 30.1 °C.
Turning to GAACGCGGAAACGCATTC (((.(((....))).))), the folding enthalpy in data set [1] was -19.9 kcal/mol. The Tm in data set [2] was determined as 40.1 °C.
For the sequence GAACGCGGAAACGCGTCC (.(((((....))))).), in data set [1], the folding enthalpy was -9.64 kcal/mol. Besides, the Tm in data set [2] stood at 47.8 °C.
Take GAACGGAAACGTTC (((((....))))): in data set [1], the folding enthalpy is -31.7 kcal/mol. The Tm in data set [2] is 55.2 °C.
Consider GAACGGACGAAAGTCTTC (((..(((....)))))), for which the folding enthalpy in data set [1] is -7.13 kcal/mol. Moreover, in data set [2], the Tm is 20.7 °C.
For the sequence GAACGGGGAAACCCGCTC ((.((((....)))).)), in data set [1], the folding enthalpy is -16.3 kcal/mol. The Tm in data set [2] came out at 45.3 °C.
Turning to GAACGTGGAAACATGTTC ((((.((....)).)))), the folding enthalpy in data set [1] was -36.2 kcal/mol. In addition, the Tm in data set [2] turned out to be 47.2 °C.
Regarding GAACGTGGAAACGCGTTC (((((.(....).))))), in data set [1], the folding enthalpy was -36.4 kcal/mol. Also, the Tm in data set [2] turned out to be 53.8 °C.
For GAACTAGAAATAGTTC ((((((....)))))) the same measures were -29.3 kcal/mol and 42 °C.
As for GAACTAGGAAACTAGTCC (.(((((....))))).), in data set [1], the folding enthalpy was -20.4 kcal/mol. Also, in data set [2], the Tm is 29.7 °C.
For GAACTCCCGAAAGGGTTC (((..(((....)))))) the same measures were -12.6 kcal/mol and 31.7 °C.
For the sequence GAACTGGCGAAAGCCTTC (((..(((....)))))), the folding enthalpy in data set [1] is -6.15 kcal/mol. Further, the Tm in data set [2] turned out to be 19.7 °C.
For GAACTGGGAAACCAGTCC (.(((((....))))).), the folding enthalpy in data set [1] is -14.1 kcal/mol. In data set [2], the Tm was found to be 37.3 °C.
Regarding GAACTTGGAAACAAGCTC ((.((((....)))).)), the folding enthalpy in data set [1] was -27.1 kcal/mol. Moreover, the Tm in data set [2] was found to be 33.8 °C.
For GAACTTGGAAACAAGTCC (.(((((....))))).) the same measures were -16.4 kcal/mol and 36 °C.
As for GAACTTGGAAACAGGTTC ((((.((....)).)))), the folding enthalpy in data set [1] is -32.2 kcal/mol. In data set [2], the Tm stood at 41 °C.
For the sequence GAAGAACGAAAGTTTTTC (((.(((....))).))), the folding enthalpy in data set [1] was -28.8 kcal/mol. Moreover, in data set [2], the Tm was 36 °C.
Turning to GAAGAAGAAATTCTTC ((((((....)))))), the folding enthalpy in data set [1] was -18.5 kcal/mol. Also, the Tm in data set [2] stood at 38.1 °C.
For GAAGAAGCGAAAGCTTTC (((..(((....)))))) the same measures were -9.3 kcal/mol and 30.1 °C.
For GAAGACCGAAAGGTGTTC (((.(((....))).))) the same measures were -33 kcal/mol and 52 °C.
For GAAGACGAAAGTCCGTTC ((((((....)))..))), the folding enthalpy in data set [1] was -8.8 kcal/mol. Also, the Tm in data set [2] stood at 27.6 °C.
As for GAAGACGAAAGTCGTTTC ((((((....)))..))), the folding enthalpy in data set [1] is -12.1 kcal/mol. Further, in data set [2], the Tm is 35.3 °C.
For GAAGACGCGAAAGCGTTC (((..(((....)))))) the same measures were -7.5 kcal/mol and 32.1 °C.
For GAAGAGAAATCTTC (((((....))))) the same measures were -10.9 kcal/mol and 30.6 °C.
On to GAAGATGGAAACATTTTC (((.(((....))).))), for which the folding enthalpy in data set [1] is -21.9 kcal/mol. Besides, the Tm in data set [2] was 30.4 °C.
Consider GAAGCCGAAAGGCAGTTC ((((((....)))..))), for which, in data set [1], the folding enthalpy is -9.04 kcal/mol. Also, the Tm in data set [2] worked out at 30 °C.

The record behind these values is the array DNA melting data of Ke et al. (doi:10.1101/2024.01.08.574731).
